Measurements pooled from the literature.
Lines come from different studies, so protocols differ.
PGR: Progesterone receptor (PGR, Homo sapiens, UniProt P06401)
SLCO1B1: Solute carrier organic anion transporter family member 1B1 (SLCO1B1, Homo sapiens, UniProt Q9Y6L6)
CHRM1: Muscarinic acetylcholine receptor M1 (CHRM1, Homo sapiens, UniProt P11229)

C[C@]12CC[C@H]3[C@@H](CCC4=CC(=O)CC[C@@]43C)[C@@H]1CC[C@@H]2O — IC50 (PGR; ligand displacement): > 0.5 µM
CCN1C[C@]2(COC)[C@H](O)C[C@H](OC)[C@@]34[C@@H]5C[C@@]6(O)[C@H](OC(=O)c7ccccc7)[C@@H]5[C@@](OC(C)=O)([C@@H]([C@H](OC)[C@H]23)[C@@H]14)[C@@H](O)[C@@H]6OC — IC50 (SLCO1B1; transporter uptake, inhibitor, fluorescence; CHO; 30 min, pH 7.4): > 100 µM
COC1CCN(CCC(C#N)(c2ccccc2)c2ccccc2)CC1 — IC50 (Potassium voltage-gated channel subfamily A member 3 (Kcna3, Mus musculus, UniProt P16390); ion current, inhibitor, patch clamp): > 100 µM
CCOC(=O)c1cncn1[C@H](C)c1ccccc1 — IC50 (SLCO1B1; transporter uptake, inhibitor, fluorescence; CHO; 30 min, pH 7.4): > 100 µM
C[C@]12CC[C@H]3[C@@H](CCC4=CC(=O)CC[C@@H]43)[C@@H]1CC[C@@H]2O — IC50 (PGR; ligand displacement): 0.0678 µM
C[C@]1(O)CC[C@H]2[C@@H]3CCC4=CC(=O)CCC4=C3CC[C@@]21C — EC50 (PGR; reporter gene, agonist): 0.0008 µM
CC(C)(C)[C@H](NC(=O)C(F)(F)F)C(=O)N1C[C@H]2[C@@H]([C@H]1C(=O)N[C@H](C#N)C[C@@H]1CCNC1=O)C2(C)C — Ki (Cytochrome P450 3A4 (CYP3A4, Homo sapiens, UniProt P08684); enzyme activity, inhibitor; human, liver microsomes): 22.6 µM
CCCCCCCNCCCc1ccc([N+](=O)[O-])cc1 — Ki (CHRM1; ligand displacement, radioligand): 1.9 µM
Clc1cccc(N2CCNCC2)c1Cl — Ki (CHRM1; ligand displacement, radioligand; cell membranes): 25.1 µM
Cc1nnc2n1-c1ccc(Cl)cc1C(c1ccccc1)=NC2 — IC50 (Cytochrome P450 1A2 (CYP1A2, Homo sapiens, UniProt P05177); enzyme activity, inhibitor, fluorescence): > 100 µM
CC(C)(C)[C@H](NC(=O)C(F)(F)F)C(=O)N1C[C@H]2[C@@H]([C@H]1C(=O)N[C@H](C#N)C[C@@H]1CCNC1=O)C2(C)C — IC50 (Papain (Carica papaya, UniProt P00784); enzyme activity, inhibitor): > 10 µM
